Results on 36 compounds are retold here after the M2OR odorant receptor database.

SMILES strings stand for the structures.
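Also: active if original authors judged signal statistically different from baseline.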

This test concerns the target T1, OR2M3 (Homo sapiens) (UniProt Q8NG83).
T1 sequence (whole entry): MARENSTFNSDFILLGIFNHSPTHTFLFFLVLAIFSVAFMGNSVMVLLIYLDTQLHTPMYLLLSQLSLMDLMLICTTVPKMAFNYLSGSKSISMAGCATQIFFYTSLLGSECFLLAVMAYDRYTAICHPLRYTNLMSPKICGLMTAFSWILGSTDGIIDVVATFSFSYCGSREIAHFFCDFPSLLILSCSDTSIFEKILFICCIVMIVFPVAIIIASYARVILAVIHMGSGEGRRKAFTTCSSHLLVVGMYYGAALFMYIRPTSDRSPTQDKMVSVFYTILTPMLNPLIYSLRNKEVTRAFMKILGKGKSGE
As to conditions: stereoisomer not certain. The method, boiled down:
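Each receptor–molecule pair is labelled responsive or non-responsive (inactive) according to whether the original authors judged the measured signal statistically different from baseline. The data were taken from the main text and supplementary material of published papers and checked for typos and inconsistencies. Assay methods differed by source, with transient luciferase assays in mammalian cell lines being common.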
Regarding `CC(=O)CC(C)(C)S`, the “odorant receptor agonist call” value is “inactive”.
For `COc1nccnc1CC(C)C`, the “odorant receptor agonist call” value was “inactive”.
For the compound `O=C(O)CCc1ccccc1`, the “odorant receptor agonist call” value was “inactive”.
`CCOC(=O)C1CCCCC1`: the “odorant receptor agonist call” value was “inactive”.
Consider `CC1=CCC(C(C)C)C=C1` (stereo unspecified), for which the “odorant receptor agonist call” value was “inactive”.
With `CCCSSSC`, the “odorant receptor agonist call” value is “inactive”.
The result for `CCC=CCC=O` reads “inactive”; that for `SCc1cccs1`, “inactive”.
Consider `C=CC(=C)CCC=C(C)C`, for which the “odorant receptor agonist call” value was “inactive”.
For `CCC(C)c1nccnc1OC` (stereo unspecified), the “odorant receptor agonist call” value is “inactive”.
In the case of `CCOC(=O)CCSC`, the “odorant receptor agonist call” value is “inactive”.
With `CSSSC`, the “odorant receptor agonist call” value is “inactive”.
With `CCOC(=O)CC(C)C`, the “odorant receptor agonist call” value was “inactive”.
For `CCCC(S)CCO` (stereo unspecified), the “odorant receptor agonist call” value is “inactive”.
Consider `CCC(=O)C1=NCCC1`, for which the “odorant receptor agonist call” value is “inactive”.
Take `CSSc1ccoc1C`: the “odorant receptor agonist call” value is “inactive”.
In the case of `CCCC1CCCC(=O)O1` (stereo unspecified), the “odorant receptor agonist call” value was “inactive”.
As to `CCCCCC(C)O` (stereo unspecified), the “odorant receptor agonist call” value was “inactive”.
Regarding `CC=CC(=O)C(C)CC` (stereo unspecified), the “odorant receptor agonist call” value is “inactive”.
In the case of `CC(=O)C1=NCCS1`, the “odorant receptor agonist call” value was “inactive”.
Take `CCC=O`: the “odorant receptor agonist call” value was “inactive”.
Turning to `CCc1ccc(O)cc1`, the “odorant receptor agonist call” value is “inactive”.
Take `CCOC(=O)C=Cc1ccccc1`: the “odorant receptor agonist call” value is “inactive”.
Turning to `CCC(C)C=O` (stereo unspecified), the “odorant receptor agonist call” value is “inactive”.
In the case of `Cc1cccc(C)c1O`, the “odorant receptor agonist call” value is “inactive”.
For the compound `CC(=O)c1ccc(C)cc1`, the “odorant receptor agonist call” value was “inactive”.
Regarding `COc1cccc(OC)c1O`, the “odorant receptor agonist call” value is “inactive”.
Turning to `CCc1ccc(O)c(OC)c1`, the “odorant receptor agonist call” value was “inactive”.
With `C=CC(O)CCCCC` (stereo unspecified), the “odorant receptor agonist call” value was “inactive”.
For the compound `CCCC(S)C(C)CO` (stereo unspecified), the “odorant receptor agonist call” value is “active”.
With `CCCCCC1CCC(=O)O1` (stereo unspecified), the “odorant receptor agonist call” value is “inactive”.
For `CCCCC(C)CCC(=O)O` (stereo unspecified), the “odorant receptor agonist call” value is “inactive”.
In the case of `C=CC(=O)CC`, the “odorant receptor agonist call” value is “inactive”.
`CCCCCCCC1CCC(=O)O1` (stereo unspecified): the “odorant receptor agonist call” value was “inactive”.
Regarding `CC(C)c1ccc(C=O)cc1`, the “odorant receptor agonist call” value was “inactive”.
For `CCCSSCCC`, the “odorant receptor agonist call” value was “inactive”.
